Test results from ChEMBL document CHEMBL3526105, “Cytochrome P450-mediated oxidative metabolism of abused synthetic cannabinoids found in K2/Spice: identification of novel cannabinoid receptor ligands” (Drug Metab Dispos, 2012).
Active and inactive are the calls of the source. The rule behind the calls is not given here.

Tests used:
[1] = Drug metabolism in human urine assessed as 5-(3-(1-naphthoyl)-1H-indol-1-yl)pentanoic acid formation by LC-MS/MS analysis; type: ADME, tissue-based
Summary of the method: (§1)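 Urine from suspected users (40 μl) incubated with or without β-glucuronidase (1.6 U/μl final) in 0.1 M sodium acetate pH 5.0, 60 min at 37°C with shaking. Analysed by positive-ESI LC-MS/MS against standards matrix-matched in blank pooled human urine, with confirmation by enhanced product ion spectra.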

Cytochrome P450 3A4 [2] = biological target: T1, Cytochrome P450 3A4 (Homo sapiens, UniProt P08684); assay: Drug metabolism assessed as human recombinant CYP3A4-mediated (1-(5-fluoro-4-hydroxypentyl)-1H-indol-3-yl)(naphthalen-1-yl)methanone formation at 10 uM after 90 mins by LC-MS/MS analysis; type: ADME; details: recombinant enzyme, 1.5 h
T1 sequence (P08684 whole entry): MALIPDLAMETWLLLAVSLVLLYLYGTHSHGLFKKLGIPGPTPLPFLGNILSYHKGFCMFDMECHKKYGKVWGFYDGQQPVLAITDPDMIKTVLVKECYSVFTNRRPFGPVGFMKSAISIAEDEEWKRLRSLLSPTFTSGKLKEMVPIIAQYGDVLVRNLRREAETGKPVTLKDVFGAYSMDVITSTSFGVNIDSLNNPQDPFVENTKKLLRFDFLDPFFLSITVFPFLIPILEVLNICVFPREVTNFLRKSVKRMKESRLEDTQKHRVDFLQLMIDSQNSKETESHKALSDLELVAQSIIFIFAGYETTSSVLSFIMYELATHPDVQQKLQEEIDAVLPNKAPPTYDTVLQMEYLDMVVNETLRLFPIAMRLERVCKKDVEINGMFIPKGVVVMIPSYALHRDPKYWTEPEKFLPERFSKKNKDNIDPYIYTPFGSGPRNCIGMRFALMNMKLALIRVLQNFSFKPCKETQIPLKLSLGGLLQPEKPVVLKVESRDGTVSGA
Summary of the method: (§2)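 Recombinant human CYP2E1 or CYP3A4 (2 pmol) incubated with substrate at 10 μM final, dried from ethanol. Buffer 0.1 M KPO4 pH 7.4 with NADPH-regenerating system, which starts the reaction. 90 min at 37°C, triplicate, with no-substrate, no-protein and no-NADPH controls. Stopped with ethanol, centrifuged, and metabolites quantified by LC-MS/MS.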

[3] = biological target: Cannabinoid receptor 1 (Mus musculus) (UniProt P47746); assay: Activation of CB1 receptor in B6SJL mouse brain membrane assessed as [35S]-GTPgammaS binding at 10 uM after 30 mins by liquid scintillation spectrophotometric analysis; type: functional, cell membranes
Chain of Cannabinoid receptor 1 (Mus musculus) (P47746 whole entry): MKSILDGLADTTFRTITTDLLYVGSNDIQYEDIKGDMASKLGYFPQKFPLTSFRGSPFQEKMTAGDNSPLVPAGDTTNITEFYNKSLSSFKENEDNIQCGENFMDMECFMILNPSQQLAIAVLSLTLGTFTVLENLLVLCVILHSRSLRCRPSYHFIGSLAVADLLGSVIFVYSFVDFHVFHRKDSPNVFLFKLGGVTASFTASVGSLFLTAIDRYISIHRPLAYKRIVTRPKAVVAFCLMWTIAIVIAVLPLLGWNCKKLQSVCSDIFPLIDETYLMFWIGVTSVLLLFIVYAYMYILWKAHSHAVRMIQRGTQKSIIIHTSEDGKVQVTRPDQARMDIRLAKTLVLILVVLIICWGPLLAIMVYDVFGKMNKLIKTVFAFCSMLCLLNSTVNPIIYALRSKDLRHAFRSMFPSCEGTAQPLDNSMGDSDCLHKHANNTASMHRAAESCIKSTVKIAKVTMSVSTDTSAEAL
Summary of the method: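 Mouse brain membrane homogenate (25 μg; whole B6SJL brains, pooled, Dounce-homogenised, spun 40,000g three times). Incubated with […], 0.1 nM [35S]GTPγS in 20 mM HEPES, 10 mM MgCl2, 100 mM NaCl, 20 U/l adenosine deaminase, 0.05% BSA, 30 min at 30°C, triplicate. Nonspecific binding with 10 μM unlabelled GTPγS. Stopped by GF/B filtration; filters counted by scintillation.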

[4] = Drug metabolism in human urine assessed as (1-(5-fluoro-4-hydroxypentyl)-1H-indol-3-yl)(naphthalen-1-yl)methanone formation by LC-MS/MS analysis; type: ADME, tissue-based; summary of the method: as §1
Cannabinoid receptor 1 = Cannabinoid receptor 1 (Mus musculus, UniProt P47746); assay: Displacement of [3H]CP-55,940 from CB1 receptor in B6SJL mouse brain membrane after 90 mins by liquid scintillation spectrophotometric analysis; type: cell membranes
Chain of Cannabinoid receptor 1 (P47746 whole entry): as above
Summary of the method: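 B6SJL mouse brain membranes (50 μg) with 0.2 nM [3H]CP-55,940 and competitor at 0.1 nM–10 μM. Buffer 5 mM MgCl2, 50 mM Tris, 0.05% BSA; 90 min at room temperature, triplicate. Nonspecific binding set with 10 μM WIN-55,212-2. Filtered on GF/B, washed with Tris/BSA, counted by scintillation. Specific binding given as % of vehicle.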

[5] = Drug metabolism in human urine assessed as (1-(5-hydroxypentyl)-1H-indol-3-yl)(naphthalen-1-yl)methanone formation by LC-MS/MS analysis; type: ADME, tissue-based; summary of the method: as §1
[6] = biological target: Cannabinoid receptor 1 (Mus musculus) (UniProt P47746); assay: Activation of CB1 receptor in B6SJL mouse brain membrane assessed as [35S]-GTPgammaS binding at 10 uM after 30 mins by liquid scintillation spectrophotometric analysis in presence of O-2050; type: functional, cell membranes
Cytochrome P450 2E1 [7] = biological target: T2, Cytochrome P450 2E1 (Homo sapiens, UniProt P05181); assay: Drug metabolism assessed as human recombinant CYP2E1-mediated (1-(5-fluoro-4-hydroxypentyl)-1H-indol-3-yl)(naphthalen-1-yl)methanone formation at 10 uM after 90 mins by LC-MS/MS analysis; type: ADME; details: recombinant enzyme, 1.5 h; summary of the method: as §2
T2 sequence (P05181 whole entry): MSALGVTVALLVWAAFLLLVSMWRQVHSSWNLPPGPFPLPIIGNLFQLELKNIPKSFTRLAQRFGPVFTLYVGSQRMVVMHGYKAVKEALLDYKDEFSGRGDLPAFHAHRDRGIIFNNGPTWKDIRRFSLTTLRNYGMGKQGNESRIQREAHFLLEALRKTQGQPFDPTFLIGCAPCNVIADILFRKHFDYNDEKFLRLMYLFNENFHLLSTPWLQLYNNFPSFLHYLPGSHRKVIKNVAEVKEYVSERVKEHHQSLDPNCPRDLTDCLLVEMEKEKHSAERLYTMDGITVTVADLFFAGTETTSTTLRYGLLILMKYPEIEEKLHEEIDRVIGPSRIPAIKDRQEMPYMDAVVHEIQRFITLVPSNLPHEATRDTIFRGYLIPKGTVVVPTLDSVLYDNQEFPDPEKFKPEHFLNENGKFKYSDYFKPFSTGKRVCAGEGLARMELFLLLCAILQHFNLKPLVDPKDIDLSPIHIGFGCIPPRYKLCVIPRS

Cytochrome P450 3A4 [8] = biological target: T1, Cytochrome P450 3A4; assay: Drug metabolism assessed as human recombinant CYP3A4-mediated 5-(3-(1-naphthoyl)-1H-indol-1-yl)pentanoic acid formation at 10 uM after 90 mins by LC-MS/MS analysis; type: ADME; details: recombinant enzyme, 1.5 h; summary of the method: as §2
Cytochrome P450 3A4 [9] = biological target: T1, Cytochrome P450 3A4; assay: Drug metabolism assessed as human recombinant CYP3A4-mediated (1-(5-hydroxypentyl)-1H-indol-3-yl)(naphthalen-1-yl)methanone formation at 10 uM after 90 mins by LC-MS/MS analysis; type: ADME; details: recombinant enzyme, 1.5 h; summary of the method: as §2
Cytochrome P450 2E1 [10] = biological target: T2, Cytochrome P450 2E1; assay: Drug metabolism assessed as human recombinant CYP2E1-mediated (1-(5-hydroxypentyl)-1H-indol-3-yl)(naphthalen-1-yl)methanone formation at 10 uM after 90 mins by LC-MS/MS analysis; type: ADME; details: recombinant enzyme, 1.5 h; summary of the method: as §2
Cytochrome P450 2E1 [11] = biological target: T2, Cytochrome P450 2E1; assay: Drug metabolism assessed as human recombinant CYP2E1-mediated 5-(3-(1-naphthoyl)-1H-indol-1-yl)pentanoic acid formation at 10 uM after 90 mins by LC-MS/MS analysis; type: ADME; details: recombinant enzyme, 1.5 h; summary of the method: as §2
Liver microsome [12] = assay: Drug level in human liver microsomes treated with AM2201 at 10 uM after 20 mins by LC-MS/MS analysis; type: ADME
Summary of the method: (§3)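 Pooled human liver microsomes (75 μg) incubated with 10 μM substrate in 0.1 M KPO4 pH 7.4 with NADPH-regenerating system at 37°C. Reaction stopped with ethanol, centrifuged. Analytes quantified by positive-ESI LC-MS/MS against standards matrix-matched in reaction mixture, with confirmation by SRM-triggered enhanced product ion spectra library matching.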

Liver microsome [13] = assay: Drug metabolism in human liver microsomes assessed as intrinsic clearance per mg protein treated with AM2201; type: ADME
Cytochrome P450 1A2 [14] = biological target: T3, Cytochrome P450 1A2 (Homo sapiens, UniProt P05177); assay: Drug metabolism assessed as intrinsic clearance for human recombinant CYP1A2-mediated compound formation per nmol protein treated with JWH-018 at 10 uM after 90 mins; type: ADME; details: recombinant enzyme, 1.5 h
T3 sequence (P05177 whole entry): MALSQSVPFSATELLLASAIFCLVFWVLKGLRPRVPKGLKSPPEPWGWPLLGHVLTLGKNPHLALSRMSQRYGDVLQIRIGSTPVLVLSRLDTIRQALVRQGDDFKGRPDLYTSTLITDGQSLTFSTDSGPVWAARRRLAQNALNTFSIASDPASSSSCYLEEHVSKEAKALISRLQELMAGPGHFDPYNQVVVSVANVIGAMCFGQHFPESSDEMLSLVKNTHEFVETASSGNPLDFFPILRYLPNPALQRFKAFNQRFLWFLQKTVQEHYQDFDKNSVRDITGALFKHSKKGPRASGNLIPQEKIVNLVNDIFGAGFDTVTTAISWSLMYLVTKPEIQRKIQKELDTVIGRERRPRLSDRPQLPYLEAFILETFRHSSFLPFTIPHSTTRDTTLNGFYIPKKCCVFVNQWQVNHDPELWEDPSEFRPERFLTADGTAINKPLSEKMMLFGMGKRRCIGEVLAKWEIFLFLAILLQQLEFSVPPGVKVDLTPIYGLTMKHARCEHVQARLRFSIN

[15] = Drug level in human urine treated with JWH-018 by LC-MS/MS analysis; type: ADME, tissue-based; summary of the method: as §1
Cytochrome P450 2D6 [16] = biological target: T4, Cytochrome P450 2D6 (Homo sapiens, UniProt P10635); assay: Drug metabolism assessed as intrinsic clearance for human recombinant CYP2D6-mediated compound formation per nmol protein treated with JWH-018 at 10 uM after 90 mins; type: ADME; details: recombinant enzyme, 1.5 h
T4 sequence (P10635 whole entry): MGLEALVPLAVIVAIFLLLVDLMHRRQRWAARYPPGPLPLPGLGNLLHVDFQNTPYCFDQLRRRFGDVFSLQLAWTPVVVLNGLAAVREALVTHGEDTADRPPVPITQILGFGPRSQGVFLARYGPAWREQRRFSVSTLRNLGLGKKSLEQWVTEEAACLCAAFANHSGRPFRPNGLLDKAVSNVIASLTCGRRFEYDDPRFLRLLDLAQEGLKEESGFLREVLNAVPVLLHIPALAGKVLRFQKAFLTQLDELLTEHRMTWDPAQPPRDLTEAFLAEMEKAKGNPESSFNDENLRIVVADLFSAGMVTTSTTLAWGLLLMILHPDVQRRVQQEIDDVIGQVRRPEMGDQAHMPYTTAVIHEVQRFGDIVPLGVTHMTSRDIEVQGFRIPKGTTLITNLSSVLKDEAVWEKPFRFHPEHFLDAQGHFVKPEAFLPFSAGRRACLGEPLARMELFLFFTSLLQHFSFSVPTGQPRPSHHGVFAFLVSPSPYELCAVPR

Cytochrome P450 2D6 [17] = biological target: T4, Cytochrome P450 2D6; assay: Drug metabolism assessed as intrinsic clearance for human recombinant CYP2D6-mediated compound formation per nmol protein treated with AM2201 at 10 uM after 90 mins; type: ADME; details: recombinant enzyme, 1.5 h
Cytochrome P450 2C19 [18] = biological target: T5, Cytochrome P450 2C19 (Homo sapiens, UniProt P33261); assay: Drug metabolism assessed as intrinsic clearance for human recombinant CYP2C19-mediated compound formation per nmol protein treated with JWH-018 at 10 uM after 90 mins; type: ADME; details: recombinant enzyme, 1.5 h
T5 sequence (P33261 whole entry): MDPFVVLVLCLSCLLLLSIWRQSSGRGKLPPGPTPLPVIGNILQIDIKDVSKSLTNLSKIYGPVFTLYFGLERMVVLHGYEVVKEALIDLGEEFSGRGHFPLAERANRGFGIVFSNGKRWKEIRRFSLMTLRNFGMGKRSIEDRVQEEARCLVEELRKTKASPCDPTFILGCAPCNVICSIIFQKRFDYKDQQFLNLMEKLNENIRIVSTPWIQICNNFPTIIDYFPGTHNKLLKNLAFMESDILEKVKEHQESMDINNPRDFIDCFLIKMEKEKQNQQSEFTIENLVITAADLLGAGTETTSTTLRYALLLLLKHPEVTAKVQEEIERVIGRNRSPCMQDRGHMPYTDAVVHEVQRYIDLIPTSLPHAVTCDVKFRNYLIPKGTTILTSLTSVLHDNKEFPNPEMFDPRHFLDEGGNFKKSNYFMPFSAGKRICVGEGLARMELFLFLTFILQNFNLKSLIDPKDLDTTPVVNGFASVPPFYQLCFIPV

Cytochrome P450 1A2 [19] = biological target: T3, Cytochrome P450 1A2; assay: Drug metabolism assessed as intrinsic clearance for human recombinant CYP1A2-mediated compound formation per nmol protein treated with AM2201 at 10 uM after 90 mins; type: ADME; details: recombinant enzyme, 1.5 h
Cytochrome P450 2C19 [20] = biological target: T5, Cytochrome P450 2C19; assay: Drug metabolism assessed as intrinsic clearance for human recombinant CYP2C19-mediated compound formation per nmol protein treated with AM2201 at 10 uM after 90 mins; type: ADME; details: recombinant enzyme, 1.5 h
Cytochrome P450 2C9 [21] = biological target: T6, Cytochrome P450 2C9 (Homo sapiens, UniProt P11712); assay: Drug metabolism assessed as intrinsic clearance for human recombinant CYP2C9-mediated compound formation per nmol protein treated with AM2201 at 10 uM after 90 mins; type: ADME; details: recombinant enzyme, 1.5 h
T6 sequence (P11712 whole entry): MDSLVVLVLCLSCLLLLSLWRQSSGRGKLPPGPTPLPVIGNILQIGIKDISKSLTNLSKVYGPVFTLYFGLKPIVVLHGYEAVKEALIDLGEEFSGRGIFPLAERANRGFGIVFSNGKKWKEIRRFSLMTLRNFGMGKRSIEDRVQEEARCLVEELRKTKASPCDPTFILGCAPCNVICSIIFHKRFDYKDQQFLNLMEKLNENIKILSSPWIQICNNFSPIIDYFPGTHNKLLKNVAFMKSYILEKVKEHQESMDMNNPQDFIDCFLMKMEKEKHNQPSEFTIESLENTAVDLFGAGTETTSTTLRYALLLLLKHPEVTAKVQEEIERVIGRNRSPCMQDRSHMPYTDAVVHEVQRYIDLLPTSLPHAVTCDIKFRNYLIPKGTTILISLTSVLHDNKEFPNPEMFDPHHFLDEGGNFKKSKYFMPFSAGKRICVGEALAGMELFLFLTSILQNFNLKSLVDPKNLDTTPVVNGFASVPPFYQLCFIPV

Liver microsome [22] = assay: Drug metabolism in human liver microsomes assessed as intrinsic clearance per mg protein treated with JWH-018; type: ADME
Cytochrome P450 2C9 [23] = biological target: T6, Cytochrome P450 2C9; assay: Drug metabolism assessed as intrinsic clearance for human recombinant CYP2C9-mediated compound formation per nmol protein treated with JWH-018 at 10 uM after 90 mins; type: ADME; details: recombinant enzyme, 1.5 h
Liver microsome [24] = assay: Drug level in human liver microsomes treated with JWH-018 at 10 uM after 20 mins by LC-MS/MS analysis; type: ADME; summary of the method: as §3
Cytochrome b5 = Cytochrome b5 (Homo sapiens, UniProt P00167); assay: Drug metabolism assessed as cytochrome b5 (unknown origin)-mediated compound formation treated with JWH-018 at 10 uM after 90 mins by LC-MS/MS analysis in presence of oxidoreductase; type: ADME; details: 1.5 h
Chain of Cytochrome b5 (P00167 whole entry): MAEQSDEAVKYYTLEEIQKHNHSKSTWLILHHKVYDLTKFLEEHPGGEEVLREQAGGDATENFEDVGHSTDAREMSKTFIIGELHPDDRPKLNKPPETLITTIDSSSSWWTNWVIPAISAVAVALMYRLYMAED

O=C(c1cccc2ccccc12)c1cn(CCCCCF)c2ccccc12
Drug metabolism [1]: metabolite_detected
Drug metabolism (Cytochrome P450 3A4 [2]): metabolite_not_detected
Activity [3]: Active
Drug metabolism [4]: metabolite_detected
Ki (Cannabinoid receptor 1): 0.395 nM
Drug metabolism [5]: metabolite_detected
Activity [6]: inactive
Drug metabolism (Cytochrome P450 2E1 [7]): metabolite_not_detected
Drug metabolism (Cytochrome P450 3A4 [8]): metabolite_not_detected
Drug metabolism (Cytochrome P450 3A4 [9]): metabolite_not_detected
Drug metabolism (Cytochrome P450 2E1 [10]): metabolite_not_detected
Drug metabolism (Cytochrome P450 2E1 [11]): metabolite_not_detected

O=C(c1cccc2ccccc12)c1cn(CCCCCO)c2ccccc12
Drug metabolism (Liver microsome [12]): 8.53 ng/mL
CLH (Liver microsome [13]): 0.483 µL/min/g
Activity [3]: Active
CL (Cytochrome P450 1A2 [14]): 157 µL/min
Drug metabolism [15]: metabolite_detected
Ki (Cannabinoid receptor 1): 35 nM
CL (Cytochrome P450 2D6 [16]): 9.3 µL/min
Activity [6]: inactive
CL (Cytochrome P450 2D6 [17]): 3.7 µL/min
CL (Cytochrome P450 2C19 [18]): 6.5 µL/min
CL (Cytochrome P450 1A2 [19]): 19 µL/min
CL (Cytochrome P450 2C19 [20]): 32 µL/min
CL (Cytochrome P450 2C9 [21]): 63 µL/min
CLH (Liver microsome [22]): 0.5 µL/min/mg
CL (Cytochrome P450 2C9 [23]): 1035 µL/min

CCCCCn1cc(C(=O)c2cccc3ccccc23)c2cccc(O)c21
CLH (Liver microsome [13]): 0 µL/min/g
Drug metabolism (Liver microsome [24]): metabolite_detected
CLH (Liver microsome [22]): 0 µL/min/mg

CCCCCCC(C)(C)c1ccc([C@@H]2C[C@H](O)CC[C@H]2CCCO)c(O)c1
Activity [3]: Active
Activity [6]: inactive

CCCCCn1cc(C(=O)c2cccc3ccccc23)c2ccc(O)cc21
Drug metabolism (Cytochrome b5): metabolite_detected
CLH (Liver microsome [13]): 0 µL/min/g
Drug metabolism (Liver microsome [24]): metabolite_detected
CLH (Liver microsome [22]): 1 µL/min/mg
